Measurements published in ChEMBL document CHEMBL5303300, “EUbOPEN Chemogenomics Library - Multiplex” (2023).
Several values for one entry are separate records, joined by “and”; a condition that tells them apart may be missing. Equal values may be shown once.

Assays:
Type in all cases: toxicity, cell-based
[1] = system: Fibroblast; assay: Multiplex assay against human fibroblast; conditions: number of replicates 2
How it was run: (§1)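 Live cells were stained at seeding with Hoechst33342, BioTracker Green Microtubule Cytoskeleton Dye, MitoTracker Red and Annexin V Alexa Fluor 680, then imaged on a CQ1 microscope at 37°C and 5% CO2 after compound addition. CellPathfinder machine-learning gating split cells into Hoechst high-intensity objects or normal cells. Normal cells were split into healthy, pyknosed or fragmented nuclei, and pyknosed cells into mitotic or apoptotic. Tubulin, mitochondrial-mass and membrane-permeability phenotypes are per cents of healthy-nucleus cells.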

[2] = system: HEK-293T; assay: Multiplex assay against HEK293T; conditions: human, number of replicates 2; how it was run: as §1
[3] = system: U2OS; assay: Multiplex assay against U2OS; conditions: human, number of replicates 2; how it was run: as §1
[4] = 12 h, 1 µM, compound concentration 1 uM
[5] = 12 h, 10 µM, compound concentration 10 uM
[6] = 24 h, 1 µM, compound concentration 1 uM
[7] = 24 h, 10 µM, compound concentration 10 uM
[8] = 48 h, 1 µM, compound concentration 1 uM
[9] = 48 h, 10 µM, compound concentration 10 uM

## Cc1c(C(=O)Nc2ccc(N3C[C@@H](C)O[C@@H](C)C3)nc2)cccc1-c1ccc(OC(F)(F)F)cc1 [SONIDEGIB]
[1]; [4]
  Population Apoptotic (%): 46% and 32%
  Population Fragmented Nuclei (%): 13% and 9%
  Population Healthy Nuclei (%): 64% and 70%
  Population Hoechst High Intensity Objects (%): 0%
  Population Membrane Permeable-Phenotype (%): 5%
  Population Mitochondria Different-Phenotype (%): 0% and 1%
  Population Mitotic Cells (%): 53% and 67%
  Population Normal (%): 100%
  Population Pyknosed Nuclei (%): 22% and 20%
  Population Tubulin-Different-Phenotype (%): 16% and 10%
  Total Cell Count: 193 and 230
[1]; [5]
  Population Apoptotic (%): 55% and 38%
  Population Fragmented Nuclei (%): 8% and 9%
  Population Healthy Nuclei (%): 83% and 80%
  Population Hoechst High Intensity Objects (%): 0%
  Population Membrane Permeable-Phenotype (%): 1% and 0%
  Population Mitochondria Different-Phenotype (%): 1% and 0%
  Population Mitotic Cells (%): 44% and 61%
  Population Normal (%): 100%
  Population Pyknosed Nuclei (%): 7% and 10%
  Population Tubulin-Different-Phenotype (%): 1% and 7%
  Total Cell Count: 117 and 128
[1]; [6]
  Population Apoptotic (%): 53% and 52%
  Population Fragmented Nuclei (%): 15% and 12%
  Population Healthy Nuclei (%): 60% and 69%
  Population Hoechst High Intensity Objects (%): 0%
  Population Membrane Permeable-Phenotype (%): 3%
  Population Mitochondria Different-Phenotype (%): 1% and 0%
  Population Mitotic Cells (%): 46% and 47%
  Population Normal (%): 100%
  Population Pyknosed Nuclei (%): 24% and 17%
  Population Tubulin-Different-Phenotype (%): 10% and 7%
  Total Cell Count: 179 and 224
[1]; [7]
  Population Apoptotic (%): 53% and 57%
  Population Fragmented Nuclei (%): 15% and 16%
  Population Healthy Nuclei (%): 73% and 70%
  Population Hoechst High Intensity Objects (%): 0%
  Population Membrane Permeable-Phenotype (%): 4% and 5%
  Population Mitochondria Different-Phenotype (%): 0% and 2%
  Population Mitotic Cells (%): 46% and 42%
  Population Normal (%): 100%
  Population Pyknosed Nuclei (%): 10% and 13%
  Population Tubulin-Different-Phenotype (%): 4% and 8%
  Total Cell Count: 123 and 141
[1]; [8]
  Population Apoptotic (%): 63% and 45%
  Population Fragmented Nuclei (%): 16% and 12%
  Population Healthy Nuclei (%): 65% and 72%
  Population Hoechst High Intensity Objects (%): 0%
  Population Membrane Permeable-Phenotype (%): 1% and 5%
  Population Mitochondria Different-Phenotype (%): 0%
  Population Mitotic Cells (%): 36% and 54%
  Population Normal (%): 100%
  Population Pyknosed Nuclei (%): 18% and 15%
  Population Tubulin-Different-Phenotype (%): 9% and 3%
  Total Cell Count: 162 and 218
[1]; [9]
  Population Apoptotic (%): 57% and 66%
  Population Fragmented Nuclei (%): 13% and 18%
  Population Healthy Nuclei (%): 75% and 59%
  Population Hoechst High Intensity Objects (%): 0%
  Population Membrane Permeable-Phenotype (%): 4% and 6%
  Population Mitochondria Different-Phenotype (%): 0% and 1%
  Population Mitotic Cells (%): 42% and 33%
  Population Normal (%): 100%
  Population Pyknosed Nuclei (%): 10% and 21%
  Population Tubulin-Different-Phenotype (%): 3% and 6%
  Total Cell Count: 128 and 138
[2]; [4]
  Population Apoptotic (%): 36% and 33%
  Population Fragmented Nuclei (%): 3%
  Population Healthy Nuclei (%): 85% and 86%
  Population Hoechst High Intensity Objects (%): 3% and 6%
  Population Membrane Permeable-Phenotype (%): 3%
  Population Mitochondria Different-Phenotype (%): 12%
  Population Mitotic Cells (%): 63% and 66%
  Population Normal (%): 96% and 93%
  Population Pyknosed Nuclei (%): 11% and 9%
  Population Tubulin-Different-Phenotype (%): 43% and 46%
  Total Cell Count: 668 and 769
[2]; [5]
  Population Apoptotic (%): 55% and 57%
  Population Fragmented Nuclei (%): 3% and 4%
  Population Healthy Nuclei (%): 84% and 85%
  Population Hoechst High Intensity Objects (%): 7% and 10%
  Population Membrane Permeable-Phenotype (%): 3% and 1%
  Population Mitochondria Different-Phenotype (%): 18% and 15%
  Population Mitotic Cells (%): 44% and 42%
  Population Normal (%): 92% and 89%
  Population Pyknosed Nuclei (%): 11% and 10%
  Population Tubulin-Different-Phenotype (%): 56% and 45%
  Total Cell Count: 652 and 496
[2]; [6]
  Population Apoptotic (%): 39% and 27%
  Population Fragmented Nuclei (%): 3% and 4%
  Population Healthy Nuclei (%): 90% and 89%
  Population Hoechst High Intensity Objects (%): 6% and 7%
  Population Membrane Permeable-Phenotype (%): 3% and 2%
  Population Mitochondria Different-Phenotype (%): 5% and 3%
  Population Mitotic Cells (%): 60% and 72%
  Population Normal (%): 93% and 92%
  Population Pyknosed Nuclei (%): 6% and 5%
  Population Tubulin-Different-Phenotype (%): 30% and 33%
  Total Cell Count: 984 and 1195
[2]; [7]
  Population Apoptotic (%): 53% and 55%
  Population Fragmented Nuclei (%): 6% and 7%
  Population Healthy Nuclei (%): 83%
  Population Hoechst High Intensity Objects (%): 6% and 8%
  Population Membrane Permeable-Phenotype (%): 3%
  Population Mitochondria Different-Phenotype (%): 5%
  Population Mitotic Cells (%): 46% and 45%
  Population Normal (%): 93% and 91%
  Population Pyknosed Nuclei (%): 9%
  Population Tubulin-Different-Phenotype (%): 30% and 28%
  Total Cell Count: 975 and 681
[2]; [8]
  Population Apoptotic (%): 17% and 12%
  Population Fragmented Nuclei (%): 12%
  Population Healthy Nuclei (%): 84%
  Population Hoechst High Intensity Objects (%): 7% and 10%
  Population Membrane Permeable-Phenotype (%): 5% and 4%
  Population Mitochondria Different-Phenotype (%): 0%
  Population Mitotic Cells (%): 82% and 87%
  Population Normal (%): 92% and 89%
  Population Pyknosed Nuclei (%): 3%
  Population Tubulin-Different-Phenotype (%): 12% and 15%
  Total Cell Count: 2699 and 2880
[2]; [9]
  Population Apoptotic (%): 14% and 19%
  Population Fragmented Nuclei (%): 13% and 10%
  Population Healthy Nuclei (%): 83% and 86%
  Population Hoechst High Intensity Objects (%): 8% and 7%
  Population Membrane Permeable-Phenotype (%): 4% and 5%
  Population Mitochondria Different-Phenotype (%): 0%
  Population Mitotic Cells (%): 85% and 80%
  Population Normal (%): 91% and 92%
  Population Pyknosed Nuclei (%): 2% and 3%
  Population Tubulin-Different-Phenotype (%): 12% and 8%
  Total Cell Count: 2536 and 1733
[3]; [4]
  Population Apoptotic (%): 66% and 51%
  Population Healthy Nuclei (%): 60% and 79%
  Population Hoechst High Intensity Objects (%): 0%
  Population Membrane Permeable-Phenotype (%): 4% and 1%
  Population Mitochondria Different-Phenotype (%): 0%
  Population Mitotic Cells (%): 33% and 48%
  Population Normal (%): 100%
  Population Pyknosed Nuclei (%): 7% and 13%
  Population Tubulin-Different-Phenotype (%): 56% and 90%
[3]; [5]
  Population Healthy Nuclei (%): 61% and 85%
  Population Hoechst High Intensity Objects (%): 0%
  Population Membrane Permeable-Phenotype (%): 0% and 1%
  Population Mitochondria Different-Phenotype (%): 0%
  Population Mitotic Cells (%): 100% and 54%
  Population Normal (%): 100%
  Population Pyknosed Nuclei (%): 11%
  Population Tubulin-Different-Phenotype (%): 57% and 90%
[3]; [6]
  Population Apoptotic (%): 50% and 66%
  Population Healthy Nuclei (%): 68% and 85%
  Population Hoechst High Intensity Objects (%): 0%
  Population Membrane Permeable-Phenotype (%): 0% and 2%
  Population Mitochondria Different-Phenotype (%): 0%
  Population Mitotic Cells (%): 50% and 33%
  Population Normal (%): 100% and 99%
  Population Pyknosed Nuclei (%): 4% and 9%
  Population Tubulin-Different-Phenotype (%): 64% and 88%
[3]; [7]
  Population Apoptotic (%): 50% and 63%
  Population Healthy Nuclei (%): 61% and 90%
  Population Hoechst High Intensity Objects (%): 0%
  Population Membrane Permeable-Phenotype (%): 4% and 1%
  Population Mitochondria Different-Phenotype (%): 0%
  Population Mitotic Cells (%): 50% and 36%
  Population Normal (%): 100%
  Population Pyknosed Nuclei (%): 10% and 7%
  Population Tubulin-Different-Phenotype (%): 75% and 90%
[3]; [8]
  Population Apoptotic (%): 33% and 54%
  Population Healthy Nuclei (%): 60% and 89%
  Population Hoechst High Intensity Objects (%): 0%
  Population Membrane Permeable-Phenotype (%): 6% and 1%
  Population Mitochondria Different-Phenotype (%): 0%
  Population Mitotic Cells (%): 66% and 45%
  Population Normal (%): 100%
  Population Pyknosed Nuclei (%): 5% and 7%
  Population Tubulin-Different-Phenotype (%): 70% and 89%
[3]; [9]
  Population Apoptotic (%): 42% and 46%
  Population Healthy Nuclei (%): 71% and 91%
  Population Hoechst High Intensity Objects (%): 0%
  Population Membrane Permeable-Phenotype (%): 0% and 1%
  Population Mitochondria Different-Phenotype (%): 0%
  Population Mitotic Cells (%): 57% and 53%
  Population Normal (%): 100%
  Population Pyknosed Nuclei (%): 8% and 6%
  Population Tubulin-Different-Phenotype (%): 74% and 89%
